Data: publication PMC3437246 (Biochemistry, 2012)
Read-outs that look alike come from different tables or passages of the source.

Columns and labels:
[1] = target: Y567A-P/T binary complex (Escherichia phage RB69, UniProt Q38087, D222A/D327A/Y567A); assay: Equilibrium fluorescence titration of dNTP opposite tC°; type: binding, bacteriophage RB69; conditions: 1mM dNTP added to Y567A-P/T binary complex
Outline: (§1)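 Exonuclease-deficient (D222A/D327A) RB69pol, wild type or Y567A, was expressed in E. coli BL21(DE). Enzyme at 1 μM was mixed with 300 nM 3'-dideoxy (ddC) terminated 13/18mer P/T carrying tC° at template position n, in 66 mM Tris-HCl pH 7.4 with 10 mM MgSO4 at 23°C. Excitation was 364 nm and emission was scanned 380–700 nm. Spectra were corrected for enzyme and buffer fluorescence.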

[2] = target: wt RB69pol (Escherichia phage RB69, UniProt Q38087, D222A/D327A); type: biochemical, bacteriophage RB69; conditions: template tC°; for kpol: 23°C, 10 mM Mg2+
Sequence of wt RB69pol (Q38087 whole entry D222A/D327A): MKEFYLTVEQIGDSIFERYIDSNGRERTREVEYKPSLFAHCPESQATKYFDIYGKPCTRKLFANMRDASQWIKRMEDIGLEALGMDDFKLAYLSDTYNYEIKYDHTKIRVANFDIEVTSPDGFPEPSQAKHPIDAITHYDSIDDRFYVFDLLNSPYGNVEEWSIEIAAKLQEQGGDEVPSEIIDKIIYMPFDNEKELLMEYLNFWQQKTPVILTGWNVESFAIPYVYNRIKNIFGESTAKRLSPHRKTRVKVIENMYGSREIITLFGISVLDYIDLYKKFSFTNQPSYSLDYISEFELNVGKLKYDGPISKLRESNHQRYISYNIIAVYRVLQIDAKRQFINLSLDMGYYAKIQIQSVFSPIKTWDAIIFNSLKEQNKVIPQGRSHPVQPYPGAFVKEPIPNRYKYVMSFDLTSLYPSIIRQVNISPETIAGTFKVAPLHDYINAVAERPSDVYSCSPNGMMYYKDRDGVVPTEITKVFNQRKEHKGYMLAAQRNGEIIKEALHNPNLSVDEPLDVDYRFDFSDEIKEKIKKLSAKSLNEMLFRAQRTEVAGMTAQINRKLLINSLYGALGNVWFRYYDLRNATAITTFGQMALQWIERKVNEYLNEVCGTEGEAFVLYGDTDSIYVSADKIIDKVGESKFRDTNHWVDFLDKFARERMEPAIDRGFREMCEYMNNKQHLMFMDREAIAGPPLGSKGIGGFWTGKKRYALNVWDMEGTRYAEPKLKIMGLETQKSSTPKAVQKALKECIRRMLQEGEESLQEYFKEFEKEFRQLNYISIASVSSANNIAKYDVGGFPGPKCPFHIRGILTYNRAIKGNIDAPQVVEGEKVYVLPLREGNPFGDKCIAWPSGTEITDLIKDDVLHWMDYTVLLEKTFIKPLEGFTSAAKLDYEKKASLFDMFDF
Outline: (§2)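 Single-turnover rapid quench was run at 23°C in 66 mM Tris-HCl pH 7.4 using exonuclease-deficient RB69pol. Enzyme plus 5'-32P primer/tC° template was mixed with Mg2+ and varying dNTP for 5 ms to 1 min (final 1 μM enzyme, 90 nM P/T, 10 mM Mg2+). Reactions were EDTA-quenched and resolved on 8 M urea PAGE. kobs came from single-exponential fits, then kpol and Kd,app from a hyperbolic fit; efficiency is kpol/Kd,app.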

[3] = target: RB69pol Y567A mutant (Escherichia phage RB69, UniProt Q38087, D222A/D327A/Y567A); type: biochemical, bacteriophage RB69; conditions: for Kpol/Kd,app / kpol: Y567A mutant, template tC°; for kpol: 23°C, 10 mM Mg2+
Sequence of RB69pol Y567A mutant (Q38087 whole entry D222A/D327A/Y567A): as the sequence (Q38087 whole entry D222A/D327A) above, with Y567A counted along it
Outline: as §2

[4] = target: Y567A RB69pol mutant (Escherichia phage RB69, UniProt Q38087, D222A/D327A/Y567A); assay: Stopped-flow fluorescence of tC° quenching on dGTP binding; set-up: species or system bacteriophage RB69
Sequence of Y567A RB69pol mutant (Q38087 whole entry D222A/D327A/Y567A): as the sequence (Q38087 whole entry D222A/D327A) above, with Y567A counted along it

[5] = target: T1, wt RB69pol-P/T binary complex (Escherichia phage RB69, UniProt Q38087, D222A/D327A); assay: as above; set-up: species or system bacteriophage RB69; conditions: full quenching within instrument dead-time (< 2 ms)
T1 sequence (Q38087 whole entry D222A/D327A, one chain of several): as the sequence (Q38087 whole entry D222A/D327A) above

[6] = target: T1, wt RB69pol-P/T binary complex; assay: Equilibrium fluorescence titration of dNTP opposite tC°; type: binding, bacteriophage RB69; conditions: 1mM dNTP added to wt RB69pol-P/T binary complex
Outline: as §1

Sequence of Y567A-P/T binary complex (Q38087 whole entry D222A/D327A/Y567A, one chain of several): as the sequence (Q38087 whole entry D222A/D327A) above, with Y567A counted along it

Compound | quenching of tC° fluorescence [1] | Kpol/Kd,app [2] | fold difference in kpol between dGMP and dAMP [2] | kpol [2] | kpol ([2]; listed as dAMP) | fold increase of incorporation efficiency opposite tC° ([3]; Y567A mutant relative to wt RB69pol) | Kpol/Kd,app [3] | kpol [3] | kpol ([3]; listed as dAMP) | rate of tC° fluorescence quenching [4] | rate of tC° fluorescence quenching [5] | quenching of tC° fluorescence [6]
Nc1ncnc2c1ncn2[C@H]1C[C@H](O)[C@@H](COP(=O)(O)OP(=O)(O)OP(=O)(O)O)O1 [dATP] | ~15% | 3500 M⁻¹ s⁻¹ | 40 fold | 6 ± 0.2 s⁻¹ | 6 s⁻¹ | 200 fold | 700000 M⁻¹ s⁻¹ | 180 ± 10 s⁻¹ | 180 s⁻¹ |  |  | 
Nc1nc2c(ncn2[C@H]2C[C@H](O)[C@@H](COP(=O)(O)OP(=O)(O)OP(=O)(O)O)O2)c(=O)[nH]1 [dGTP] | about 30% | 1.8e+06 M⁻¹ s⁻¹ |  | 250 ± 7 s⁻¹ |  |  | 4.3e+07 M⁻¹ s⁻¹ | 170 ± 10 s⁻¹ |  | > 500 s⁻¹ | greater than 500 s^−1 | about 30%
